Measured values reported in ChEMBL document CHEMBL1155427, “Dopamine receptor ligands. Part 18: (1) modification of the structural skeleton of indolobenzazecine-type dopamine receptor antagonists” (J Med Chem, 2010).
Activity calls are given as the source filed them. The calls are words filed in the database; no cut-off is given here.

Columns and labels:
D(1A) dopamine receptor [1] = target: T1, D(1A) dopamine receptor (Homo sapiens, UniProt P21728); assay: Displacement of [3H]SCH23390 from human recombinant dopamine D1 receptor expressed in HEK293 cells by microplate scintillation counting; type: cell-based
T1 sequence (P21728 whole entry): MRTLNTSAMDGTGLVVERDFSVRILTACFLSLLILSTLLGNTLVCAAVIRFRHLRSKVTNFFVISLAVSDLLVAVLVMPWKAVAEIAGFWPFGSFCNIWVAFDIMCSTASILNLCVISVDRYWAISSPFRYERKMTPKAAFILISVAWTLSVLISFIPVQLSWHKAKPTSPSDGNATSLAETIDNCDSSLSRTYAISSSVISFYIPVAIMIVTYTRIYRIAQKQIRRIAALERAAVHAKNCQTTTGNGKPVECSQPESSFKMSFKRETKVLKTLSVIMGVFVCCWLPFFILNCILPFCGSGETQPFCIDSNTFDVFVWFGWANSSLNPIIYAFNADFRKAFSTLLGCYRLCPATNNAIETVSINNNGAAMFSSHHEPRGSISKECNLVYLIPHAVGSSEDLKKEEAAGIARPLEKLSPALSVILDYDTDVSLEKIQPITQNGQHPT
How it was run: (§1)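 Human D1 or D5 receptor stably expressed in HEK cells. Ki values in nM are means of two or three experiments, each run in triplicate, ± SEM.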

D(2) dopamine receptor [2] = target: T2, D(2) dopamine receptor (Homo sapiens, UniProt P14416); assay: Displacement of [3H]spiperone from human recombinant dopamine D2L receptor expressed in HEK293 cells by microplate scintillation counting; type: cell-based
T2 sequence (P14416 whole entry): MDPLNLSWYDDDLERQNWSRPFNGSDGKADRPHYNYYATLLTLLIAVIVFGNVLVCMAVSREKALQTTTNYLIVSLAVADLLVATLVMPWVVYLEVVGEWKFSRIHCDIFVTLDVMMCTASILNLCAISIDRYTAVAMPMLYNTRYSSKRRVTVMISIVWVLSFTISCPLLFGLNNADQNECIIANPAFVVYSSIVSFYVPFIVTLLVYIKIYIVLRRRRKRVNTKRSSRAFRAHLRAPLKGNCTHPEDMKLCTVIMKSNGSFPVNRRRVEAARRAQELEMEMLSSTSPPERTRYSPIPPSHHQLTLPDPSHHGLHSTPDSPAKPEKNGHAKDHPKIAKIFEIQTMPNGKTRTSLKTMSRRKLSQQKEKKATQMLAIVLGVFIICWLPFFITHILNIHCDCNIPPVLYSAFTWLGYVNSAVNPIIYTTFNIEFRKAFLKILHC
How it was run: (§2)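 Human D2L or D3 receptor stably expressed in HEK cells, or D4.4 in CHO cells. Competition binding against [3H]spiperone as the D2-like radioligand. Ki values in nM are means of two or three experiments, each run in triplicate, ± SEM.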

D(3) dopamine receptor = D(3) dopamine receptor (Homo sapiens, UniProt P35462); assay: Displacement of [3H]radioligand from human recombinant dopamine D3 receptor expressed in HEK293 cells by microplate scintillation counting; type: cell-based; how it was run: as §2
Sequence of D(3) dopamine receptor (P35462 whole entry): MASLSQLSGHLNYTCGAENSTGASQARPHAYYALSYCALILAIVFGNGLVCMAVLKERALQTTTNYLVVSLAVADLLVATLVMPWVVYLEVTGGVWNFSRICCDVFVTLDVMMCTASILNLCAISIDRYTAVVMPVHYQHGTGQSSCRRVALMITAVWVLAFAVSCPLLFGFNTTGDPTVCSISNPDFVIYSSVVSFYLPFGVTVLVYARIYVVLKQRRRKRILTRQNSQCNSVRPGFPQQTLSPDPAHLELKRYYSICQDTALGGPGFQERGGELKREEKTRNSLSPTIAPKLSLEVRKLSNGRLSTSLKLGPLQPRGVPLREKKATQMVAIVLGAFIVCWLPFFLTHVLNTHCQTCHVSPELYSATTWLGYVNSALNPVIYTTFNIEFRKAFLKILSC

D(4) dopamine receptor = target: T3, D(4) dopamine receptor (Homo sapiens, UniProt P21917); assay: Displacement of [3H]radioligand from human recombinant dopamine D4.4 receptor expressed in CHO cells by microplate scintillation counting; type: cell-based; how it was run: as §2
T3 sequence (P21917 whole entry): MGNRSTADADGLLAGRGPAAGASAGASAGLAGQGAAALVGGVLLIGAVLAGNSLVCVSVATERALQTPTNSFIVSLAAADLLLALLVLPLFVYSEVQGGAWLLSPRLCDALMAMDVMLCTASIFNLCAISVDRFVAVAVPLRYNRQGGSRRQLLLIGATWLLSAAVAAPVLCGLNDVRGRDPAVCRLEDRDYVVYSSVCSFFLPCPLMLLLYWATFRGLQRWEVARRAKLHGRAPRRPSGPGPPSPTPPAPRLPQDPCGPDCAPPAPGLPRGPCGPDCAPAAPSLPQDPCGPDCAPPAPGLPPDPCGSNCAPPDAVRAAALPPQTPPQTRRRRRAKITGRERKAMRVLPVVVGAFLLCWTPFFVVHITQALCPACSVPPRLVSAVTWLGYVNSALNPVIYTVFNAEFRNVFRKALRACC

D(1B) dopamine receptor = D(1B) dopamine receptor (Homo sapiens, UniProt P21918); assay: Displacement of [3H]radioligand from human recombinant dopamine D5 receptor expressed in HEK293 cells by microplate scintillation counting; type: cell-based; how it was run: as §1
Sequence of D(1B) dopamine receptor (P21918 whole entry): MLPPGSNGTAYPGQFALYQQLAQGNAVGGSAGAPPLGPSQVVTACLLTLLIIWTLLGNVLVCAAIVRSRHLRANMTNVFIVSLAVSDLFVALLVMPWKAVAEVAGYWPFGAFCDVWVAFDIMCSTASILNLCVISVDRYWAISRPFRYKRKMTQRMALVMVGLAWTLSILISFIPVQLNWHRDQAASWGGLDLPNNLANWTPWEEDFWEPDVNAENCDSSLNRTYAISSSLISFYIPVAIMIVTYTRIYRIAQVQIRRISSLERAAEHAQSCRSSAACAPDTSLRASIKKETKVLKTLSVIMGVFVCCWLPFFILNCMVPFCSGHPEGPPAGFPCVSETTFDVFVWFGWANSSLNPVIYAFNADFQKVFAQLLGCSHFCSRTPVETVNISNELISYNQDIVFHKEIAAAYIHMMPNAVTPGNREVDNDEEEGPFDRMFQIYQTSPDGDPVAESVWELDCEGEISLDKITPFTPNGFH

D(1A) dopamine receptor [3] = target: T1, D(1A) dopamine receptor; assay: Antagonist activity at human dopamine D1 receptor expressed in HEK293 cells assessed as inhibition of SKF-38393-induced calcium influx; type: functional, cell-based
How it was run: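 HEK293 cells stably expressing the human D1 receptor were loaded with a fluorescent dye. Cells were preincubated with rising concentrations of test ligand, then SKF 38393 agonist was injected. Ca2+-induced fluorescence was read on a microplate reader.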

D(2) dopamine receptor [4] = target: T2, D(2) dopamine receptor; assay: Antagonist activity at human dopamine D2L receptor expressed in HEK293 cells assessed as inhibition of quinpirole-induced calcium influx
[5] = Selectivity for dopamine D5 receptor over dopamine D1 receptor

Compound	Ki (D(1A) dopamine receptor [1])	Ki (D(2) dopamine receptor [2])	Ki (D(3) dopamine receptor)	Ki (D(4) dopamine receptor)	Ki (D(1B) dopamine receptor)	Activity (D(1A) dopamine receptor [3])	Activity (D(2) dopamine receptor [4])	Selectivity ratio [5]
CN1CCc2ccccc2Cc2c[nH]c3cccc(c23)CC1	4.2 nM	4 nM	42.9 nM	39.1 nM	2.5 nM	Active	Active	–
CN1CCc2ccccc2Cc2c[nH]c3cccc(c23)C1	> 10000 nM	> 10000 nM	> 10000 nM	> 10000 nM	> 10000 nM	–	–	–
CN1Cc2ccccc2[C@@H]2c3cccc4[nH]cc(c34)C[C@H]21	–	–	–	–	–	–	–	10
CN1CCc2ccccc2Cc2c([nH]c3ccccc23)CC1	28.5 nM	55.1 nM	513 nM	225 nM	10.3 nM	Active	Active	–
CN1CCc2ccccc2Cc2[nH]c3ccccc3c2CC1	–	–	–	–	–	Active	Active	–
c1ccc2c(c1)CCN1Cc3cccc4[nH]cc(c34)C21 (centres undefined)	–	–	–	> 10000 nM	–	Active	Active	–
c1ccc2c(c1)CCN1CCc3[nH]c4ccccc4c3C21 (centres undefined)	2100 nM	1480 nM	> 10000 nM	> 10000 nM	> 10000 nM	Active	Active	–
c1ccc2c(c1)CCN1CCc3cccc4[nH]cc(c34)C21 (centres undefined)	1840 nM	4460 nM	> 10000 nM	> 10000 nM	1520 nM	Active	Active	–
